From ChEMBL document CHEMBL2203173 (J Med Chem, 2012)
Each block holds one compound with its values, some of them ahead of it. Calls of active or inactive are those of the source. The rule behind the calls is not given here.

Legend:
Mus musculus [1] = assay: Toxicity in BALB/c nu/nu mouse xenografted with human DMS53 cells assessed as change in hematopoetic cells in splenic red pulp at 0.75 mg/kg, iv administered for 5 days a week measured after 21 days by hematoxylin and eosin staining method; assay type: organism-based, DMS-53; design: dose 0.75 mg/kg, route intravenous; conditions: in vivo, 504 h
Summary of the method: (§1)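 DMS-53 xenograft nude mice, dosed from 100 mm3 tumor volume. Reference chelator given iv via tail vein as the base form, 5 days/week for 21 days, vehicle 30% propylene glycol/saline. Organs taken at sacrifice on day 21, stained with H&E, Perls' and Gomori Trichrome, and examined by an independent veterinary pathologist.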

Mus musculus [2] = assay: Toxicity in BALB/c nu/nu mouse xenografted with human DMS53 cells assessed as change in platelet count at 0.75 mg/kg, iv administered for 5 days a week measured after 21 days; assay type: organism-based, DMS-53; design: dose 0.75 mg/kg, route intravenous; conditions: in vivo, 504 h
Summary of the method: (§2)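 Nude mice carrying DMS-53 xenografts (treatment from 100 mm3) received iv tail-vein doses in 30% propylene glycol/saline, 5 days/week for 21 days. Hematological indices (RBC, hemoglobin, hematocrit, reticulocytes, WBC, platelets) were then compared with vehicle controls.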

Mus musculus [3] = assay: Toxicity in BALB/c nu/nu mouse xenografted with human DMS53 cells assessed as change in reticulocyte count at 0.75 mg/kg, iv administered for 5 days a week measured after 21 days; assay type: organism-based, DMS-53; design: dose 0.75 mg/kg, route intravenous; conditions: in vivo, 504 h; summary of the method: as §2
Mus musculus [4] = assay: Toxicity in BALB/c nu/nu mouse xenografted with human DMS53 cells assessed as change in hemoglobin level at 0.75 mg/kg, iv administered for 5 days a week measured after 21 days; assay type: organism-based, DMS-53; design: dose 0.75 mg/kg, route intravenous; conditions: in vivo, 504 h
Summary of the method: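 DMS-53 xenografts in nude mice; dosing started at 100 mm3 tumor volume. Agents given iv via tail vein, 5 days/week for 21 days, vehicle 30% propylene glycol/saline, vehicle-treated controls. Mice sacrificed day 21. Body and organ weights and hematological indices recorded. Spleen, kidney, liver, heart, lungs and brain were stained with H&E, Perls' and Gomori Trichrome and read by an independent veterinary pathologist.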

Mus musculus [5] = assay: Toxicity in BALB/c nu/nu mouse xenografted with human DMS53 cells assessed as change in RBC count at 0.75 mg/kg, iv administered for 5 days a week measured after 21 days; assay type: organism-based, DMS-53; design: dose 0.75 mg/kg, route intravenous; conditions: in vivo, 504 h
Mus musculus [6] = assay: Toxicity in BALB/c nu/nu mouse xenografted with human DMS53 cells assessed as change in organ weight at 0.75 mg/kg, iv administered for 5 days a week measured after 21 days; assay type: organism-based, DMS-53; design: dose 0.75 mg/kg, route intravenous; conditions: in vivo, 504 h
Summary of the method: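 DMS-53 xenograft-bearing nude mice, treatment started at 100 mm3 tumour volume: iv tail-vein dosing in 30% propylene glycol/saline, 5 days/week for 21 days. Organs were weighed at sacrifice and compared with vehicle-control mice.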

Mus musculus [7] = assay: Toxicity in human DMS53 cells xenografted BALB/c nu/nu mouse assessed as body weight change at 0.75 mg/kg, iv administered for 5 days a week measured after 21 days; assay type: organism-based, DMS-53; design: dose 0.75 mg/kg, route intravenous; conditions: in vivo, 504 h
Summary of the method: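 Body weights of DMS-53 xenograft-bearing nude mice were followed over 21 days of iv tail-vein dosing, 5 days/week, in 30% propylene glycol/saline, beginning at 100 mm3 tumour volume. Values are the average body weight per group.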

DMS-53 [8] = assay: Antitumor activity against human DMS53 cells xenografted BALB/c nu/nu mouse assessed as reduction of tumor volume at 0.75 mg/kg, iv administered for 5 days a week measured after 21 days (RVb = 922 94 mm'3); assay type: functional, organism-based; design: dose 0.75 mg/kg
Summary of the method: (§3)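 Nude mice bearing DMS-53 xenografts began dosing once tumors reached 100 mm3. Agents given iv by tail vein 5 days/week in vehicle of 30% propylene glycol/saline, with vehicle controls. Net tumor volume followed for 21 days. Mice sacrificed on day 21 and tumors excised and wet-weighed.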

MRC5 = assay: Antiproliferative activity at human MRC5 cells after 72 hrs by MTT assay; assay type: functional, cell-based; conditions: MRC5, 72 h
A549 = assay: Antiproliferative activity at human A549 cells after 72 hrs by MTT assay; assay type: functional, cell-based; conditions: Homo sapiens, A549, 72 h
DMS-53 [9] = assay: Antiproliferative activity at human DMS53 cells after 72 hrs by MTT assay; assay type: functional, cell-based; conditions: Homo sapiens, DMS-53, 72 h
SK-N-MC [10] = assay: Induction of 59Fe mobilization in human SK-N-MC cells at 25 uM after 3 hrs by gamma-scintillation counter; assay type: functional
Summary of the method: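 SK-N-MC cells prelabeled with 59Fe-transferrin (0.75 μM) for 3 h/37 °C, then washed four times on ice with ice-cold PBS. Cells reincubated with or without chelators (25 μM) for 3 h/37 °C. Released 59Fe given as % of cellular 59Fe. Mean ± SD of three experiments.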

SK-N-MC [11] = assay: Inhibition to 59Fe uptake from 59Fe-transferrin in human SK-N-MC cells at 25 uM after 3 hrs; assay type: functional; design: scale not given: the % may be the effect or the level left
Summary of the method: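 SK-N-MC cells labeled with 59Fe-transferrin (0.75 μM) for 3 h/37 °C with or without chelators (25 μM). Cells washed four times on ice with ice-cold PBS. Internalized 59Fe separated with Pronase (1 mg/mL) and expressed as % of control. Mean ± SD of three experiments.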

Mus musculus [12] = assay: Toxicity in BALB/c nu/nu mouse xenografted with human DMS53 cells assessed as cardiac fibrosis at 0.75 mg/kg, iv administered for 5 days a week measured after 21 days by […]; assay type: organism-based, Heart, DMS-53; design: dose 0.75 mg/kg, route intravenous; conditions: in vivo, 504 h
Summary of the method: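 DMS-53 xenograft nude mice given agents iv by tail vein 5 days/week in 30% propylene glycol/saline for 21 days. At sacrifice, heart sections were stained with Gomori Trichrome to detect fibrosis. Spleen, kidney, liver, heart, lungs and brain were also stained with H&E and Perls' and examined by an independent veterinary pathologist.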

Mus musculus [13] = assay: Toxicity in BALB/c nu/nu mouse xenografted with human DMS53 cells assessed as change in lungs histology at 0.75 mg/kg, iv administered for 5 days a week measured after 21 days by hematoxylin and eosin staining method; assay type: organism-based, DMS-53; design: dose 0.75 mg/kg, route intravenous; conditions: in vivo, 504 h; summary of the method: as §1
Mus musculus [14] = assay: Toxicity in BALB/c nu/nu mouse xenografted with human DMS53 cells assessed as change in brain histology at 0.75 mg/kg, iv administered for 5 days a week measured after 21 days by hematoxylin and eosin staining method; assay type: organism-based, DMS-53; design: dose 0.75 mg/kg, route intravenous; conditions: in vivo, 504 h; summary of the method: as §1
Mus musculus [15] = assay: Toxicity in BALB/c nu/nu mouse xenografted with human DMS53 cells assessed as hepatocellular fibrosis at 0.75 mg/kg, iv administered for 5 days a week measured after 21 days by hematoxylin and eosin staining method; assay type: organism-based, DMS-53; design: dose 0.75 mg/kg, route intravenous; conditions: in vivo, 504 h
Summary of the method: (§4)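 Nude mice with DMS-53 xenografts dosed by tail-vein iv injection in 30% propylene glycol/saline, starting at 100 mm3 tumour volume, 5 days/week for 21 days. Spleen, kidney, liver, heart, lungs and brain were stained with H&E, Perls' (Fe loading) and Gomori Trichrome (fibrosis) by standard methods, and an independent veterinary pathologist examined them.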

Mus musculus [16] = assay: Toxicity in BALB/c nu/nu mouse xenografted with human DMS53 cells assessed as hepatocellular necrosis at 3 mg/kg, iv administered for 5 days a week measured after 21 days by hematoxylin and eosin staining method; assay type: organism-based, DMS-53; design: dose 3 mg/kg, route intravenous; conditions: in vivo, 504 h; summary of the method: as §4
Mus musculus [17] = assay: Toxicity in BALB/c nu/nu mouse xenografted with human DMS53 cells assessed as hepatocellular necrosis at 0.75 mg/kg, iv administered for 5 days a week measured after 21 days by hematoxylin and eosin staining method; assay type: organism-based, DMS-53; design: dose 0.75 mg/kg, route intravenous; conditions: in vivo, 504 h; summary of the method: as §4
Mus musculus [18] = assay: Toxicity in BALB/c nu/nu mouse xenografted with human DMS53 cells assessed as vacuolation at 0.75 mg/kg, iv administered for 5 days a week measured after 21 days by hematoxylin and eosin staining method; assay type: organism-based, DMS-53; design: dose 0.75 mg/kg, route intravenous; conditions: in vivo, 504 h; summary of the method: as §4
DMS-53 [19] = assay: Antitumor activity against human DMS53 cells xenografted in BALB/c nu/nu mouse assessed as reduction in tumor weight at 8 mg/kg, iv administered for 5 days per week measured after 21 days (reference value: 0.830.11 g); assay type: functional, organism-based; design: dose 8 mg/kg; summary of the method: as §3
DMS-53 [20] = assay: Antitumor activity against human DMS53 cells xenografted in BALB/c nu/nu mouse assessed as reduction in tumor weight at 4 mg/kg, iv administered for 5 days a week measured after 21 days (reference value: 0.830.11 g); assay type: functional, organism-based; design: dose 4 mg/kg; summary of the method: as §3
DMS-53 [21] = assay: Antitumor activity against human DMS53 cells xenografted in BALB/c nu/nu mouse assessed as reduction of tumor volume at 4 mg/kg, iv administered for 5 days a week measured after 21 days (RVb = 922 94 mm'3); assay type: functional, organism-based; design: dose 4 mg/kg; summary of the method: as §3
DMS-53 [22] = assay: Antitumor activity against human DMS53 cell xenografted BALB/c nu/nu mouse assessed as reduction in tumor volume at 10 mg/kg, po administered for 3 times a week measured after 20 days (reference value: 997 155 mm'3); assay type: functional, organism-based; design: dose 10 mg/kg
Summary of the method: (§5)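 DMS-53 xenograft nude mice gavaged 3 times/week with agent in 30% propylene glycol/saline or with vehicle alone. Net tumor volume followed for 20 days; the study ended when control tumors neared the 1000 mm3 ethical limit. Tumors excised and wet-weighed on day 20. n = 6–11 mice/condition, mean ± SD.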

DMS-53 [23] = assay: Antitumor activity against human DMS53 cells xenografted in BALB/c nu/nu mouse assessed as reduction of tumor volume at 8 mg/kg, iv administered for 5 days a week measured after 21 days (RVb = 922 94 mm'3); assay type: functional, organism-based; design: dose 8 mg/kg; summary of the method: as §3
DMS-53 [24] = assay: Antitumor activity against human DMS53 cell xenografted BALB/c nu/nu mouse assessed as reduction in tumor volume at 20 mg/kg, po administered for 3 times a week measured after 20 days (reference value: 997 155 mm'3); assay type: functional, organism-based; design: dose 20 mg/kg; summary of the method: as §5
SK-N-MC [25] = assay: Antiproliferative activity at human SK-N-MC cells after 72 hrs by MTT assay; assay type: functional, cell-based
DMS-53 [26] = assay: Antitumor activity against human DMS53 cell xenografted BALB/c nu/nu mouse assessed as reduction in tumor volume at 7.5 mg/kg, po administered for 3 times a week measured after 20 days (reference value: 997 155 mm'3); assay type: functional, organism-based; design: dose 7.5 mg/kg; summary of the method: as §5
DMS-53 [27] = assay: Antitumor activity against human DMS53 cells xenografted in BALB/c nu/nu mouse assessed as reduction of tumor volume at 6 mg/kg, iv administered for 5 days a week measured after 21 days (RVb = 922 94 mm'3); assay type: functional, organism-based; design: dose 6 mg/kg; summary of the method: as §3
DMS-53 [28] = assay: Antitumor activity against human DMS53 cells xenografted in BALB/c nu/nu mouse assessed as reduction of tumor volume at 3 mg/kg, iv administered for 5 days a week measured after 21 days (RVb = 922 94 mm'3); assay type: functional, organism-based; design: dose 3 mg/kg; summary of the method: as §3

- IC50 (A549): 20 nM
SMILES: CN(C)C(=S)NN=C(c1ccccn1)c1ccccn1
- Activity (Mus musculus [1]): Non-toxic
- Activity (Mus musculus [2]): Non-toxic
- Activity (Mus musculus [3]): Non-toxic
- Activity (Mus musculus [4]): Non-toxic
- Activity (Mus musculus [5]): Non-toxic
- Activity (Mus musculus [6]): Non-toxic
- Activity (Mus musculus [7]): Non-toxic
- Activity (DMS-53 [8]): Active
- IC50 (MRC5): > 10000 nM
- IC50 (DMS-53 [9]): 10 nM
- Activity (SK-N-MC [10]): 45%
- Activity (SK-N-MC [11]): 3.5%
- Activity (Mus musculus [12]): Toxic
- Activity (Mus musculus [13]): Non-toxic
- Activity (Mus musculus [14]): Non-toxic
- Activity (Mus musculus [15]): Non-toxic
- Activity (Mus musculus [16]): Non-toxic
- Activity (Mus musculus [17]): Non-toxic
- Activity (Mus musculus [18]): Toxic

SMILES: CN(C(=S)NN=C(c1ccccn1)c1ccccn1)C1CCCCC1
- Activity (DMS-53 [19]): Active
- Activity (DMS-53 [20]): Active
- Activity (DMS-53 [21]): Active
- Activity (DMS-53 [22]): Active
- Activity (DMS-53 [23]): Active
- Activity (DMS-53 [24]): Active

- IC50 (SK-N-MC [25]): 10 nM
SMILES: CCN(C(=S)NN=C(c1ccccn1)c1ccccn1)c1ccccc1

SMILES: CCN(C)C(=S)NN=C(c1ccccn1)c1ccccn1
- Activity (DMS-53 [26]): Active
- Activity (DMS-53 [27]): Active
- Activity (DMS-53 [28]): Active
- Activity (DMS-53 [22]): Active
